The target in test [1] is T1, 3',5'-cyclic-AMP phosphodiesterase 4B (Homo sapiens, UniProt Q07343). The test can be described thus: Inhibition of PDE4B1 (unknown origin) expressed in sf9 cells using cAMP as substrate preincubated at 30 uM for 15 mins before substrate addition measured after 1 hr by luminescence assay. The method in brief:
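His-tagged PDE4B1 was expressed in baculovirus-infected Sf9 cells (lysed 48 h post infection) and purified on Ni-NTA. 10 ng of enzyme was preincubated 15 min with compound or DMSO vehicle, then given cAMP substrate for 1 h. The reaction was stopped and detection reagent added for 10 min in the dark before reading luminescence. % inhibition = (RLU vehicle − RLU inhibitor)/RLU vehicle × 100, at a single screening concentration.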

In test [2] the target is T1, 3',5'-cyclic-AMP phosphodiesterase 4B. Nature of the test: Inhibition of PDE4B1 (unknown origin) expressed in sf9 cells using cAMP as substrate preincubated for 15 mins before substrate addition measured after 1 hr by luminescence assay. In outline: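 Ni-NTA-purified His-tagged PDE4B1 from baculovirus-infected Sf9 cells was used at 10 ng per reaction. Enzyme was preincubated 15 min with compound (9 concentrations) or DMSO, then cAMP for 1 h. After stop solution and 10 min detection reagent in the dark, luminescence was read. % inhibition was taken versus vehicle RLU. IC50 came from nonlinear regression of the dose-response curve and is given as mean ± SD.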

From ChEMBL document CHEMBL2331491, “Novel imidazophenoxazine-4-sulfonamides: their synthesis and evaluation as potential inhibitors of PDE4” (Bioorg Med Chem, 2013) come the findings set out here.

As a reminder, the inhibition is how much of the control response was suppressed. A word on the IC50: it is the concentration that gives 50% inhibition. Higher therefore signals weaker potency in that assay.

T1 sequence (Q07343 whole entry): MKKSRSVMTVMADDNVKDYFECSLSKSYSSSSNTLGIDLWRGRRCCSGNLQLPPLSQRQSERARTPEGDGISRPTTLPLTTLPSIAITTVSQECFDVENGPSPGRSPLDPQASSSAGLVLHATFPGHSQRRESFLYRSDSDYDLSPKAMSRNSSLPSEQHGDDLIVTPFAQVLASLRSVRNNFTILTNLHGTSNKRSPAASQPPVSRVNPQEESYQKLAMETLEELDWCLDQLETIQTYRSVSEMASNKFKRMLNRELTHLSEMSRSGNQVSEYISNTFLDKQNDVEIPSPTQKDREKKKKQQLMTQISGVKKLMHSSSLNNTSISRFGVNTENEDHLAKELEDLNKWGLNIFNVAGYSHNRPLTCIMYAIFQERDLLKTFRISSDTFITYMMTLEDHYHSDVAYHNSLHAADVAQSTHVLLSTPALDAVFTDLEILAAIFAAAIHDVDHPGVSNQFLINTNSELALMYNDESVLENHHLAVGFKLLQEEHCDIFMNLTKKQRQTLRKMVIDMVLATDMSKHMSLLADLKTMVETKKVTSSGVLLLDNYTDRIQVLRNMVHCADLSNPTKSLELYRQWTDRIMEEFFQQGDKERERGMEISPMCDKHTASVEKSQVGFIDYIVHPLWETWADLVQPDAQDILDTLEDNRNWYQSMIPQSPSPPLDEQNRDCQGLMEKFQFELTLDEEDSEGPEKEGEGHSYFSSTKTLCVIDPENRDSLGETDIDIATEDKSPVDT

In the case of `NS(=O)(=O)c1cc2c3c(c1)nc(-c1c(Cl)cccc1Cl)n3-c1ccccc1O2`, the inhibition in test [1] came to 80.2%.

As to `NS(=O)(=O)c1cc2c3c(c1)nc(-c1cccc([N+](=O)[O-])c1)n3-c1ccccc1O2`, in test [1], the inhibition was 66.8%.

With `NS(=O)(=O)c1cc2c3c(c1)nc(-c1ccccc1Cl)n3-c1ccccc1O2`, the inhibition in test [1] worked out at 76.3%.

Take `CCN(CC)c1ccc(-c2nc3cc(S(N)(=O)=O)cc4c3n2-c2ccccc2O4)c(O)c1`: the inhibition in test [1] was 19.7%.

As to `NS(=O)(=O)c1cc2c3c(c1)nc(-c1ccc(Cl)cc1)n3-c1ccccc1O2`, the inhibition in test [1] was 80.3%.

In turn, `NS(=O)(=O)c1cc2c3c(c1)nc(-c1ccccc1Br)n3-c1ccccc1O2` came in with an inhibition in test [1] of 81%.

On to `COc1ccc(-c2nc3cc(S(N)(=O)=O)cc4c3n2-c2ccccc2O4)cc1`, for which, in test [1], the inhibition was determined as 66.5%.

Compound `NS(=O)(=O)c1cc2c3c(c1)nc(-c1ccccc1)n3-c1ccccc1O2` had an inhibition in test [1] of 79.7%.

`NS(=O)(=O)c1cc2c3c(c1)nc(-c1cccc(Br)c1)n3-c1ccccc1O2`: the figures for the inhibition in test [1] and in test [2] were 89.7% and “Dose-dependent effect”, respectively. The midpoint of inhibition in test [2], the IC50, lay at 1230 nM.

In test [1], `NS(=O)(=O)c1cc2c3c(c1)nc(-c1cccc(O)c1)n3-c1ccccc1O2` had an inhibition of 87.6%.

Regarding `NS(=O)(=O)c1cc2c3c(c1)nc(-c1cc(Br)ccc1F)n3-c1ccccc1O2`, the inhibition was 92.9% in test [1] and “Dose-dependent effect” in test [2]. Moreover, in test [2], the IC50 amounted to 530 nM.

In test [1], `COc1cc(-c2nc3cc(S(N)(=O)=O)cc4c3n2-c2ccccc2O4)ccc1O` returned an inhibition of 82.4%.

On to `NS(=O)(=O)c1cc2c3c(c1)nc(-c1ccc(O)cc1)n3-c1ccccc1O2`, for which, in test [1], the inhibition worked out at 88.8%.

In test [1], `NS(=O)(=O)c1cc2c3c(c1)nc(-c1ccccc1O)n3-c1ccccc1O2` had an inhibition of 89.3%. In test [2], the IC50 was found to be 3310 nM and the inhibition result is “Dose-dependent effect”.
